Substitutions are numbered along the chain they refer to. Where two headings read alike, the source gives them in different places.
How the values were obtained:
LYP C129S = biological target: T1, LYP C129S (Homo sapiens, UniProt Q9Y2R2, C129S); experiment: Enzyme inhibition assay; format: biochemical; settings: 5 nM enzyme, 1.5 μM DiFMUP
T1 sequence (Q9Y2R2 24-289 C129S limits assumed): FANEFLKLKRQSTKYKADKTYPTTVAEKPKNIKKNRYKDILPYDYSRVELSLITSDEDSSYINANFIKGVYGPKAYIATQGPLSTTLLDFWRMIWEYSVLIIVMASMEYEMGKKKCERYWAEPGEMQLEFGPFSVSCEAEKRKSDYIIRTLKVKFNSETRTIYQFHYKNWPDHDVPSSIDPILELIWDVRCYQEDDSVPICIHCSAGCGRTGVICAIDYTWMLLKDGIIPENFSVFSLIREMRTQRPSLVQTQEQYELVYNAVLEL
How it was run: (§1)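 Single-mutant catalytic domains (C129S or C231S) at 5 nM final, each activated 30 min with 0.1 mM DTT. Triplicate kinetic fluorescence (360/455 nm, every 60 s, 30 min), averaged, converted to DiFMU by standard curve.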

LYP C231S = biological target: T2, LYP C231S (Homo sapiens, UniProt Q9Y2R2, C231S); experiment: Enzyme inhibition assay; format: biochemical; settings: 5 nM enzyme, 1.5 μM DiFMUP
T2 sequence (Q9Y2R2 24-289 C231S limits assumed): T1 sequence (Q9Y2R2 24-289 C129S limits assumed) with S106C, C208S
How it was run: as §1

LYP C129/231S [1] = biological target: T3, LYP C129/231S (Homo sapiens, UniProt Q9Y2R2, C129S/C231S); experiment: Enzyme inhibition assay; format: biochemical
T3 sequence (Q9Y2R2 24-289 C129S/C231S limits assumed): T1 sequence (Q9Y2R2 24-289 C129S limits assumed) with C208S
How it was run: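 LYP C129S/C231S catalytic domain at 20 nM final, preactivated with 0.1 mM DTT for 1 h. Test compound and 1.5 μM DiFMUP added in DMSO (5% final). Fluorescence (ex 360/em 455 nm) read every 60 s for 30 min, in triplicate, averaged, converted to DiFMU via standard curve.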

LYP [2] = biological target: T4, LYP (Homo sapiens, UniProt Q9Y2R2); experiment: Mode of inhibition assay; format: biochemical
T4 sequence (Q9Y2R2 24-289 limits assumed): T1 sequence (Q9Y2R2 24-289 C129S limits assumed) with S106C
How it was run: (§2)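 Catalytic domains (LYP and PTP-PEST 5 nM; LYP C129/231S 20 nM) in pH 6.5 Tris/NaCl/EDTA/DTT/Brij 35 buffer at room temperature. Activity measured across a series of DiFMUP concentrations with no test compound or several fixed test compound concentrations, triplicate at each substrate level. Reciprocal rate plotted against reciprocal substrate concentration for each inhibitor level (Lineweaver–Burk).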

PTP-PEST [3] = biological target: T5, PTP-PEST (Homo sapiens, UniProt Q05209); experiment: Mode of inhibition assay; format: biochemical
T5 sequence (Q05209 28-293 limits assumed): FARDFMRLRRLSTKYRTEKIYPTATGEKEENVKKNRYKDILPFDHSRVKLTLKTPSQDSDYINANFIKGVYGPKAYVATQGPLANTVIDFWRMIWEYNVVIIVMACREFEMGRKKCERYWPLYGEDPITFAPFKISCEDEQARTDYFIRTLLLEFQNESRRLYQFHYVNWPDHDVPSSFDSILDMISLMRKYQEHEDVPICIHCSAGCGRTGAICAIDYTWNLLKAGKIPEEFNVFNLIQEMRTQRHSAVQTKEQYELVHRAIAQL
How it was run: as §2

LYP C129/231S [4] = biological target: T3, LYP C129/231S; experiment: Mode of inhibition assay; format: biochemical
How it was run: as §2

Jurkat TAg cells = experiment: Inhibition studies with JTAg cells; format: cell-based; settings: 50 μM, 1 h, western blot
How it was run: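 Jurkat TAg cells kept in log growth in supplemented RPMI 1640 (10% FBS). 20×10^6 cells treated for 1 h at room temperature with 50 μM test compound or DMSO (<2%), then split and stimulated 2 min with C305 hybridoma supernatant or left unstimulated. NP-40 lysates, Bradford-normalised, run on 10% SDS–PAGE. Blots probed for pLck Y394/Y505, pZAP-70 Y319 and pERK against total-protein controls, developed by ECL.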

LYP [5] = biological target: T4, LYP; settings: wild-type LYP; cited from earlier work
PTP-PEST [6] = biological target: T5, PTP-PEST; settings: cited from earlier work
HePTP = settings: cited from earlier work
CD45 = settings: cited from earlier work
[7] = read-out: Calculated Ki, from Lineweaver-Burk data
[8] = read-out: Estimated Ki from Dixon plot, Ki = -intersection point

## N#CCC[PH](CCC#N)([Au][Cl])c1ccccc1 [Complex 1, bis(cyanoethyl)phenylphosphine–Au(I)–Cl]
LYP C129S
  IC50: 4 ± 0.2 µM
LYP C231S
  IC50: 4 ± 0.8 µM
LYP C129/231S [1]; LYP C129/231S, 20 nM enzyme, 1.5 μM DiFMUP
  IC50: 40 ± 4 µM
LYP C129/231S [1]; fold higher
  IC50 of LYP C129/231S relative to wild-type LYP and single mutants: roughly 10 fold
LYP [2]; Lineweaver-Burk plot
  Mode of inhibition: competitive inhibition
LYP [2]; [7]
  Ki: 2.38 ± 1.1 µM
LYP [2]; [8]
  Ki: ~1.2 µM
PTP-PEST [3]; Lineweaver-Burk plot
  Mode of inhibition: competitive inhibition
PTP-PEST [3]; [7]
  Ki: 53.3 ± 16.3 µM
PTP-PEST [3]; [8]
  Ki: ~80 µM
LYP C129/231S [4]; Lineweaver-Burk plot
  Mode of inhibition: mixed-type inhibition
LYP C129/231S [4]; [7]
  Ki: 58.6 ± 5.3 µM
LYP C129/231S [4]; [8]
  Ki: ~70 µM
Jurkat TAg cells; JTAg cells
  Phosphorylation of Lck at Y505 (cellular CD45 inhibition): no change in phosphorylation levels at position Y505
Jurkat TAg cells; TCR stimulated JTAg cells
  Phosphorylation of ERK1/2: increased phosphorylation levels
  Phosphorylation of Lck at Y394 (cellular LYP inhibition): increase in phosphorylation at Y394
  Phosphorylation of ZAP-70: increased phosphorylation levels
LYP [5]
  IC50: 3.5 ± 0.1 µM
PTP-PEST [6]
  IC50: > 80 µM
HePTP
  IC50: > 50 µM
CD45
  IC50: > 70 µM

Reference: publication PMC2873867 (Journal of inorganic biochemistry, 2009)
